Molecules are shown by their SMILES.

Sodium-dependent dopamine transporter, sequence (P23977 whole entry): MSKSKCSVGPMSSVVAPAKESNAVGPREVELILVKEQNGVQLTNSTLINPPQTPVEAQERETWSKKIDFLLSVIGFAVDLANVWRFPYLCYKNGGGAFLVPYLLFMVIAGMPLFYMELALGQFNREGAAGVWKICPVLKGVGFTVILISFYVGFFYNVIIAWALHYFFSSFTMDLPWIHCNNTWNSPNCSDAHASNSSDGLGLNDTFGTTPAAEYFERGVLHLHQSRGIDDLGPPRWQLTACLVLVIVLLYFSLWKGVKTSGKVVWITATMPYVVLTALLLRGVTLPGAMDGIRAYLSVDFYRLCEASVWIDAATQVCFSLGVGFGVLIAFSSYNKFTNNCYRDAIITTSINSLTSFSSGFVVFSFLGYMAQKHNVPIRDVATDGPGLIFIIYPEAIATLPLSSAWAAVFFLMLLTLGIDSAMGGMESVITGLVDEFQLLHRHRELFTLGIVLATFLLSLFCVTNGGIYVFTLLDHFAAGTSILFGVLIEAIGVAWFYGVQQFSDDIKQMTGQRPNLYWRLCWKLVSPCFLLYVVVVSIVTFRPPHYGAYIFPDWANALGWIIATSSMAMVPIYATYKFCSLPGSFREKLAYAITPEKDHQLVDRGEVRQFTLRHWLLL

The test has as its target Sodium-dependent dopamine transporter (Rattus norvegicus, UniProt P23977). Put plainly: Binding affinity for dopamine transporters in rat brain tissue. The procedure, abridged:
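Crude membrane fraction from rat corpus striatum homogenate. Nonspecific binding defined with 30 μM methylphenidate. Each agent tested at six concentrations in duplicate. Concentration-inhibition curves computer-fit for IC50 ± SEM, converted to Ki = IC50/(1 + [L/Kd]).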
As for `CC(C)OC(=O)[C@H]1C(c2cc[c]([Sn]([CH3])([CH3])[CH3])cc2)C[C@H]2CCC1N2CCF` (stereo partly drawn) [(2S,5R)-8-(2-Fluoro-ethyl)-3-(4-trimethylstannanyl-phenyl)-8-aza-bicyclo[3.2.1]octane-2-carboxylic acid isopropyl ester], the affinity corresponds to a Ki of 1.15 µM.
Turning to `CC(C)OC(=O)[C@H]1C(c2cc[c]([Sn]([CH3])([CH3])[CH3])cc2)C[C@H]2CCC1N2CCCF` (stereo partly drawn) [(2S,5R)-8-(3-Fluoro-propyl)-3-(4-trimethylstannanyl-phenyl)-8-aza-bicyclo[3.2.1]octane-2-carboxylic acid isopropyl ester], the Ki was above 10 µM.
`COC(=O)[C@H]1C(c2cc[c]([Sn]([CH3])([CH3])[CH3])cc2)C[C@H]2CCC1N2CCCF` (stereo partly drawn) [(2S,5R)-8-(3-Fluoro-propyl)-3-(4-trimethylstannanyl-phenyl)-8-aza-bicyclo[3.2.1]octane-2-carboxylic acid methyl ester] yielded a Ki above 10 µM.
In the case of `COC(=O)[C@H]1C(c2cc[c]([Sn]([CH3])([CH3])[CH3])cc2)C[C@H]2CCC1N2CCF` (stereo partly drawn) [(2S,5R)-8-(2-Fluoro-ethyl)-3-(4-trimethylstannanyl-phenyl)-8-aza-bicyclo[3.2.1]octane-2-carboxylic acid methyl ester], the Ki was above 10 µM.

What is called Ki is a measure of affinity in units of concentration, obtained from inhibition or displacement. The low end stands for tighter binding, the high end for weaker binding.
